Assay results as given in ChEMBL document CHEMBL3425510, “Discovery of bisamide-heterocycles as inhibitors of scavenger receptor BI (SR-BI)-mediated lipid uptake” (Bioorg Med Chem Lett, 2015).
In brackets after ≈: the same amount, converted by molar mass. Activity calls are given as the source filed them. The calls are words filed in the database; no cut-off is given here.

How the values were obtained:
[1] = biological target: T1, Scavenger receptor class B member 1 (Mus musculus, UniProt Q61009); test: Inhibition of mouse SR-BI isoform 1 expressed in CHO cells assessed as reduction in transfer of fluorescent lipid DiI from human HDL particles into cells by fluorescence assay; format: cell-based
T1 sequence (Q61009 whole entry): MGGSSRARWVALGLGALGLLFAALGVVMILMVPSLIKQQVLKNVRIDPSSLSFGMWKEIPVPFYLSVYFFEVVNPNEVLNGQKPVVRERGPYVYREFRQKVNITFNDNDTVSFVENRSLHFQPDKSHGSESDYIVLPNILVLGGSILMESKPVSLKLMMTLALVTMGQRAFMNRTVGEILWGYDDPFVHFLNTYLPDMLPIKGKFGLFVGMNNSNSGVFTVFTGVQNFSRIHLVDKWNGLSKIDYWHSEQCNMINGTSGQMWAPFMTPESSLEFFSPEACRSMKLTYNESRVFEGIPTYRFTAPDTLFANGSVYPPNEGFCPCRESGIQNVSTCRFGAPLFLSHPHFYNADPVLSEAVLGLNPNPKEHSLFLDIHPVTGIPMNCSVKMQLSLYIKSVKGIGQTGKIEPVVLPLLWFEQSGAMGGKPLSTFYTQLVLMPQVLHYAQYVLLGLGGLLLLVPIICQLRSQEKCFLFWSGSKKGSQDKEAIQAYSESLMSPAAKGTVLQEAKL
Procedure, shortened: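 ldlA[mSR-BI] cells (CHO, lacking LDL receptor, overexpressing mouse SR-BI), 10,000 per well, plated overnight in F12K/5% FCS. Medium swapped to Ham's F12/0.5% fatty acid-free BSA/25 mM HEPES pH 7.4 with DiI-HDL at 10 μg protein/ml final. Compound pinned in, 3 h at 37 °C, then two PBS (+Ca/Mg) washes. Bottom-read fluorescence; normalized to DMSO and 1 μM BLT-1.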

[2] = Aqueous solubility in PBS buffer with 1% DMSO at 100 uM incubated for 24 hrs by UPLC-MS method; format: physicochemical
Procedure, shortened: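 Duplicate samples at 100 μM in PBS pH 7.4 with 1% DMSO, plus matching samples in 100% DMSO. Shaken 250 rpm for 24 h at room temperature. Quantified by UPLC-MS with SIR detection on a single quadrupole; PBS response fitted to a two-point calibration made from the DMSO samples.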

[3] = biological target: T1, Scavenger receptor class B member 1; test: Inhibition of mouse SR-BI isoform 1 expressed in CHO cells assessed as increase in binding of Alexa-488-labeled HDL particles to cells; format: cell-based
Procedure, shortened: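 ldlA[mSR-BI] cells (LDL receptor-deficient CHO overexpressing mouse SR-BI), 10,000/well in Ham's F12K/5% FCS, grown overnight. Medium swapped for Ham's F12/0.5% fatty acid-free BSA/25 mM HEPES pH 7.4 containing 10 ug/mL Alexa 488-HDL (dye bound covalently to apolipoprotein). Compounds pinned in, 1 uM BLT-1 as positive control, 3 h at 37°C. Cells washed twice with PBS (+Ca/Mg), bottom-read fluorescence, normalised to DMSO and BLT-1 wells.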

CHO [4] = test: Inhibition of general receptor-mediated endocytosis in SR-BI isoform 1 expressing CHO cells assessed as effect on endocytosis of Alexa-594-labeled transferrin up to 35 uM; format: functional, cell-based; details: Cricetulus griseus
[5] = Stability in human plasma assessed as compound remaining at 5 uM after 5 hrs at 37 degC by UPLC-MS method; format: ADME, cell-free; details: read-out: Stability
Procedure, shortened: (§1)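 Plasma (human or mouse) diluted 50/50 with PBS pH 7.4, compound at 5 μM (0.95% acetonitrile, 0.05% DMSO). Run in duplicate, shaken 250 rpm at 37 °C. Sampled at 0 and 5 h; analysed by UPLC-MS with SIR detection.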

[6] = Stability in mouse plasma assessed as compound remaining at 5 uM after 5 hrs at 37 degC by UPLC-MS method; format: ADME, cell-free; details: read-out: Stability; procedure, shortened: as §1
[7] = Stability in human liver microsomes assessed as compound remaining at 1 uM in presence of NADPH at 37 degC after 1 hr by UHPLC-MS method; format: ADME; details: read-out: Stability
Procedure, shortened: (§2)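 Liver microsomes (human or mouse) in PBS pH 7.4, final 1 μM compound, 0.3 mg/mL microsomes, 0.5 mM NADPH, 1% DMSO. Run in duplicate at 37 °C with 250 rpm shaking. Sampled at 0 and 1 h.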

[8] = Stability in mouse liver microsomes assessed as compound remaining at 1 uM in presence of NADPH at 37 degC after 1 hr by UHPLC-MS method; format: ADME; details: read-out: Stability; procedure, shortened: as §2
CHO [9] = test: Cytotoxicity against CHO cells after 24 hrs; format: cell-based, Cricetulus griseus; details: chinese hamster

Row | SMILES | IC50 [1] | further results
1 | CC(C(=O)NC1CCCC1)N(C(=O)Cn1nnc(-c2ccc3c(c2)OCO3)n1)C1CCOCC1 (stereo not drawn) | 840 nM | 
2 | COc1ccc(-c2nc(CC(=O)N(C3CCCCC3)C(C)C(=O)NC3CCCC3)cs2)cc1OC (stereo not drawn) | 6300 nM | 
3 | COc1ccc(-c2nc(CC(=O)N(C3CCCCC3)C(C)C(=O)NC3CCCC3)co2)cc1OC (stereo not drawn) | 130 nM | 
4 | COc1ccc(-c2nnn(CC(=O)N(C3CCCCC3)C(C)C(=O)NC(C)(C)C)n2)cc1OC (stereo not drawn) | 17000 nM | 
5 | COc1ccc(-c2nnn(CC(=O)N(C3CCCCC3)C(C)C(=O)N(C)C3CCCC3)n2)cc1OC (stereo not drawn) | 1600 nM | 
6 | COc1ccc(-c2nnn(CC(=O)N(CC3CCCCC3)C(C)C(=O)NC3CCCC3)n2)cc1OC (stereo not drawn) | 1600 nM | 
7 | COc1ccc(-c2nnn(CC(=O)N(C3CC3)C(C)C(=O)NC3CCCC3)n2)cc1OC (stereo not drawn) | 7500 nM | 
8 | COc1ccc(-c2nnn(CC(=O)N(C3CCCCC3)C(C)C(=O)NC3CC3)n2)cc1OC (stereo not drawn) | 420 nM | 
9 | COc1ccc(-c2nnn(CC(=O)N(C3CCCCC3)C(C)(C)C(=O)NC3CCCC3)n2)cc1OC | 19000 nM | 
10 | COCC(=O)N1CCc2cc(-c3csc(NC(=O)c4cc(OC)cc(OC)c4)n3)ccc21 |  | solubility kinetic at 24 h, 100 µM [2]: 0.57 µM (≈ 0.259 µg/mL)
11 | COc1ccc(-c2nnn(CC(=O)N(C3CCCCC3)C(C(=O)NC3CCCC3)C(C)C)n2)cc1OC (stereo not drawn) | > 25000 nM | 
12 | COc1ccc(-c2cc(CC(=O)N(C3CCCCC3)C(C)C(=O)NC3CCCC3)no2)cc1OC (stereo not drawn) | 23 nM | 
13 | COc1ccc(-c2nnn(CC(=O)N(C3CCCCC3)C(C)C(=O)NC(C)C)n2)cc1OC (stereo not drawn) | 810 nM | 
14 | COc1ccc(-c2nnn(CC(=O)N(C)C(C)C(=O)NC3CCCC3)n2)cc1OC (stereo not drawn) | 19000 nM | 
15 | COc1ccc(-c2nnn(CC(=O)N(C3CCN(C)CC3)C(C)C(=O)NC3CCCC3)n2)cc1OC (stereo not drawn) | > 25000 nM | 
16 | O=C(CN(C(=O)Cn1nnc(-c2ccc3c(c2)OCO3)n1)C1CCCCC1)NC1CCCC1 | 26 nM | 
17 | COc1ccc(-c2nnn(CC(=O)N(C3CCCCC3)C(C)C(=O)N3CCCCC3)n2)cc1OC (stereo not drawn) | 7100 nM | 

Further lines, with some results ahead:

Row | IC50 [1] | SMILES | further results
18 | 37000 nM | CC(C(=O)NC1CCCC1)N(C(=O)Cc1ccccc1)C1CCCCC1 (stereo not drawn) | 
19 | 200 nM | COc1ccc(-c2nnn(CC(=O)N(C3CCCCC3)C(C)C(=O)NC3CCCCC3)n2)cc1OC (stereo not drawn) | 
20 | 27 nM | CC(C(=O)NC1CCCC1)N(C(=O)Cn1nnc(-c2ccc3c(c2)OCO3)n1)C1CCCCC1 (stereo not drawn) | 
21 | 620 nM | CC(C(=O)NC1CCCC1)N(C(=O)Cn1nnc(-c2ccccc2F)n1)C1CCCCC1 (stereo not drawn) | 
22 | 180 nM | COc1cccc(-c2nnn(CC(=O)N(C3CCCCC3)C(C)C(=O)NC3CCCC3)n2)c1 (stereo not drawn) | 
23 | 370 nM | CC(C(=O)NC1CCCC1)N(C(=O)Cn1nnc(-c2ccccc2)n1)C1CCCCC1 (stereo not drawn) | 
24 | > 25000 nM | COc1ccccc1-c1nnn(CC(=O)N(C2CCCCC2)C(C)C(=O)NC2CCCC2)n1 (stereo not drawn) | 
25 | 230 nM | CC(C(=O)NC1CCCC1)N(C(=O)Cn1nnc(-c2ccc3c(c2)OC(F)(F)O3)n1)C1CCCCC1 (stereo not drawn) | 
26 | 17 nM | C[C@H](C(=O)NC1CCCC1)N(C(=O)Cn1nnc(-c2ccc3c(c2)OCO3)n1)C1CCCCC1 | solubility kinetic at 24 h, 100 µM [2]: 28 µM (≈ 13.1 µg/mL); EC50 [3]: 270 nM; inhibition (CHO [4]): inactive; remaining at 5 h, 5 µM [5]: > 99%; remaining at 5 h, 5 µM [6]: > 99%; remaining at 1 h, 1 µM [7]: < 1%; remaining at 1 h, 1 µM [8]: < 1%
27 | 3800 nM | CC(C(=O)NC1CCCC1)N(C(=O)Cn1nnc(-c2ccccc2Cl)n1)C1CCCCC1 (stereo not drawn) | 
28 | 130 nM | CC(C(=O)NC1CCCC1)N(C(=O)Cn1nnc(-c2ccc(F)cc2)n1)C1CCCCC1 (stereo not drawn) | 
29 | 110 nM | COc1ccc(-c2nnn(CC(=O)N(C3CCCC3)C(C)C(=O)NC3CCCC3)n2)cc1OC (stereo not drawn) | 
30 | 55 nM | COc1ccc(-c2nnn(CC(=O)N(C3CCCCC3)C(C)C(=O)NC3CCCC3)n2)cc1OC (stereo not drawn) | Activity (CHO [9]): Non-toxic; solubility kinetic at 24 h, 100 µM [2]: 114 µM (≈ 55.2 µg/mL)
31 | 180 nM | CC(C(=O)NC1CCCC1)N(C(=O)Cn1nnc(-c2ccc(Cl)c(Cl)c2)n1)C1CCCCC1 (stereo not drawn) | 
32 | 170 nM | CC(C(=O)NC1CCCC1)N(C(=O)Cn1nnc(-c2ccc(Cl)cc2)n1)C1CCCCC1 (stereo not drawn) | 
33 | 490 nM | Cc1ccc(-c2nnn(CC(=O)N(C3CCCCC3)C(C)C(=O)NC3CCCC3)n2)cc1 (stereo not drawn) | 
34 | 380 nM | CC(C(=O)NC1CCCC1)N(C(=O)Cn1nnc(-c2cccc(F)c2)n1)C1CCCCC1 (stereo not drawn) | 
